Measurements taken from publication PMC4512239 (Clinical cancer research : an official journal of the …, 2015).

Key:
CYP isozymes = assay: metabolism in human hepatocytes and heterologously expressed CYP isozymes; format: in vitro ADME
[1] = clinical plasma pharmacokinetics; format: in vivo, human; conditions: for AUC / Cmax / half-life: human, plasma
p-4EBP1 in PBMNCs = assay: p-4EBP1 in peripheral blood mononuclear cells by flow cytometry; format: in vivo, human
p-AKT (S473) in PRP = assay: p-AKT in platelet-rich plasma by Meso Scale Discovery immunoassay; format: in vivo, human
p-S6 = p-S6 immunohistochemistry in pre- and post-treatment tumor biopsies; format: in vivo, human; conditions: 50 mg BD, post-treatment vs pre-treatment, mean H score
Procedure, shortened: (§1)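 Paired tumor biopsies taken before treatment and on days 8-15 of continuous oral twice-daily dosing, in a subset of expansion-cohort patients with advanced solid tumors. Patients fasted (water allowed) 2 h before and 1 h after each dose. Markers were scored by immunohistochemistry on post-treatment versus pre-treatment samples.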

p-4EBP1 = p-4EBP1 immunohistochemistry in pre- and post-treatment tumor biopsies; format: in vivo, human; conditions: 50 mg BD, post-treatment vs pre-treatment, mean H score
Procedure, shortened: as §1

p-AKT = p-AKT immunohistochemistry in pre- and post-treatment tumor biopsies; format: in vivo, human; conditions: 50 mg BD
Procedure, shortened: as §1

SUVmax of tumors = assay: FDG PET scans at baseline and day 8; format: in vivo, human; conditions: Part B, 50 mg BD, paired FDG PET scans
advanced solid tumors = assay: disease response by RECIST 1.1; format: in vivo, human; conditions: one each with ovarian and endometrial cancer
MCF7 xenograft models = assay: MCF7 xenograft growth inhibition; format: in vivo
m-TORC1/2 = conditions: ATP competitive m-TORC1/2 inhibitor; cited from earlier work
[2] = 50 mg, 24 hours (12 hours after the 2nd BD dose)

CNC(=O)c1cccc(-c2ccc3c(N4CCOC[C@@H]4C)nc(N4CCOC[C@@H]4C)nc3n2)c1 [AZD2014]
metabolising CYP isozymes (CYP isozymes): primarily metabolised by CYP 3A5 and 2C8 with some contribution from 3A4
free weekly AUC, average ([1]; 50mg BD solution, converted from total exposure with MW and 5.47% free): 11.05 µM·h
Cmin SS, Gmean ([1]; 50 mg BD, n=27): 169.5 ng/mL
Cmin SS, range ([1]; 50 mg BD, n=27): 0 to 2120 ng/mL
dose proportionality of Geomean exposure (AUC and Cmax) ([1]; 25 to 100 mg): increased greater than proportionally with increasing dose
AUC ([1]; oral, 25 mg, AUC, Gmean, Single dose, N=6): 1640 ng·h/mL
AUC ([1]; oral, 25 mg, AUC, Range, Single dose, N=6): 883 to 2730 ng·h/mL
AUC ([1]; oral, 25 mg, AUCss, Gmean, Steady state, 25 mg BD, N=6): 2980 ng·h/mL
AUC ([1]; oral, 25 mg, AUCss, Range, Steady state, 25 mg BD, N=6): 1000 to 6560 ng·h/mL
Cmax ([1]; oral, 25 mg, Cmax ss, Gmean, Steady state, 25 mg BD, N=6): 747 ng/mL
Cmax ([1]; oral, 25 mg, Cmax ss, Range, Steady state, 25 mg BD, N=6): 227 to 1450 ng/mL
Cmax ([1]; oral, 25 mg, Cmax, Gmean, Single dose, N=6): 435 ng/mL
Cmax ([1]; oral, 25 mg, Cmax, Range, Single dose, N=6): 221 to 681 ng/mL
half-life ([1]; oral, 25 mg, t½, Mean, Single dose, N=6): 2.96 h
half-life ([1]; oral, 25 mg, t½, Range, Single dose, N=6): 0.88 to 6.71 h
half-life ([1]; oral, 25 mg, t½, ss, Mean, Steady state, 25 mg BD, N=6): 2.89 h
half-life ([1]; oral, 25 mg, t½, ss, Range, Steady state, 25 mg BD, N=6): 1.34 to 4.06 h
AUC ([1]; oral, 50 mg, AUC, Gmean, Single dose, N=27): 4020 ng·h/mL
AUC ([1]; oral, 50 mg, AUC, Range, Single dose, N=27): 453 to 12600 ng·h/mL
AUC ([1]; oral, 50 mg, AUCss, Gmean, Steady state, 50 mg BD, N=37): 6690 ng·h/mL
AUC ([1]; oral, 50 mg, AUCss, Range, Steady state, 50 mg BD, N=37): 1280 to 47800 ng·h/mL
Cmax ([1]; oral, 50 mg, Cmax ss, Gmean, Steady state, 50 mg BD, N=37): 1660 ng/mL
Cmax ([1]; oral, 50 mg, Cmax ss, Range, Steady state, 50 mg BD, N=37): 657 to 6410 ng/mL
Cmax ([1]; oral, 50 mg, Cmax, Gmean, Single dose, N=27): 1150 ng/mL
Cmax ([1]; oral, 50 mg, Cmax, Range, Single dose, N=27): 234 to 2840 ng/mL
half-life ([1]; oral, 50 mg, t½, Mean, Single dose, N=27): 2.48 h
half-life ([1]; oral, 50 mg, t½, Range, Single dose, N=27): 0.9 to 8.04 h
half-life ([1]; oral, 50 mg, t½, ss, Mean, Steady state, 50 mg BD, N=37): 3.01 h
half-life ([1]; oral, 50 mg, t½, ss, Range, Steady state, 50 mg BD, N=37): 1.18 to 4.8 h
AUC ([1]; oral, 70 mg, AUC, Gmean, Single dose, N=5): 8970 ng·h/mL
AUC ([1]; oral, 70 mg, AUC, Range, Single dose, N=5): 6010 to 14200 ng·h/mL
AUC ([1]; oral, 70 mg, AUCss, Range, Steady state, 70 mg BD, N=2): 7500 to 22500 ng·h/mL
Cmax ([1]; oral, 70 mg, Cmax ss, Range, Steady state, 70 mg BD, N=2): 1500 to 3870 ng/mL
Cmax ([1]; oral, 70 mg, Cmax, Gmean, Single dose, N=5): 2380 ng/mL
Cmax ([1]; oral, 70 mg, Cmax, Range, Single dose, N=5): 1440 to 3690 ng/mL
half-life ([1]; oral, 70 mg, t½, Mean, Single dose, N=5): 3.11 h
half-life ([1]; oral, 70 mg, t½, Range, Single dose, N=5): 1.35 to 5.98 h
half-life ([1]; oral, 70 mg, t½, ss, Range, Steady state, 70 mg BD, N=2): 3.63 to 4.23 h
AUC ([1]; oral, 100 mg, AUC, Gmean, Single dose, N=4): 9670 ng·h/mL
AUC ([1]; oral, 100 mg, AUC, Range, Single dose, N=4): 4770 to 16100 ng·h/mL
Cmax ([1]; oral, 100 mg, Cmax, Gmean, Single dose, N=4): 2790 ng/mL
Cmax ([1]; oral, 100 mg, Cmax, Range, Single dose, N=4): 1410 to 5050 ng/mL
half-life ([1]; oral, 100 mg, t½, Mean, Single dose, N=4): 3.23 h
half-life ([1]; oral, 100 mg, t½, Range, Single dose, N=4): 0.82 to 6.49 h
half-life ([1]; po, terminal elimination half-life, patients): ~3 h
mean % change from baseline in p-4EBP1 (p-4EBP1 in PBMNCs; [2]): −21%
mean % change from baseline in p-4EBP1 (p-4EBP1 in PBMNCs; single 50 mg dose, 6-8 hours): ~−41%
mean % change from baseline in p-AKT (p-AKT (S473) in PRP; [2]): −2%
mean % change from baseline in p-AKT (p-AKT (S473) in PRP; single 50 mg dose, 6-8 hours): −37%
mean % change from baseline in p-AKT (p-AKT (S473) in PRP; single 50 mg dose, 2 hours): −62%
evaluable paired biopsy samples with a reduction of p-S6 levels (p-S6): 8/8
paired biopsy samples with a reduction of p-4EBP1 levels (p-4EBP1): 3/7
induction of phosphorylation of AKT in post-treatment biopsies (p-AKT): no instances of induction of phosphorylation of AKT were seen
paired biopsy samples with a reduction of p-AKT levels (p-AKT; post-treatment vs pre-treatment, mean H score): 3/4
patients attaining a partial response (30% reduction in SUVmax) (SUVmax of tumors): 3/11
patients with a reduction of SUVmax (SUVmax of tumors): 8/11
patients with prolonged stable disease on treatment for more than one year (advanced solid tumors): two patients
total growth inhibition (TGI) (MCF7 xenograft models; 4500 nM.h free weekly AUC): > 70%
total growth inhibition (TGI) (MCF7 xenograft models; 17000 nM.h free weekly AUC): ≥ 100%
IC50 (m-TORC1/2): 2.81 nM
